Consider 52 compounds from ChEMBL document CHEMBL1671701, “Discovery of potent small-molecule inhibitors of multidrug-resistant Plasmodium falciparum using a novel miniaturized high-throughput luciferase-based assay” (Antimicrob Agents Chemother, 2010).

Assay [1] is described as follows: Cytotoxicity activity against human HAEC cells after 24 hrs. It counts as cell-based.
For the next assay, the system named is HepG2. In words: Cytotoxicity activity against human HepG2 cells after 24 hrs. It is filed as cell-based. The following applies: HepG2, 24 h.
For assay [2], the system named is Plasmodium falciparum. In words: Antiplasmodial activity against Plasmodium falciparum 3D7 infected in RBCs by firefly luciferase reporter gene assay. It counts as functional, organism-based. The gist of the method:
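Sorbitol-synchronised 3D7 expressing firefly luciferase from the HRPII promoter, at 1% late-ring parasitemia and 3% hematocrit in RPMI/albumax II medium. Sixteen 2-fold dilutions from 17 μM to 0.5 nM, 48 h at 37°C under 5% O2/5% CO2/N2. Bright-Glo luminescence is normalised to untreated infected and uninfected-RBC wells. IC50 by four-parameter logistic fit.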
(In general: Reporter assays use an easily measured gene product as a stand-in for the process of interest.)

In assay [3] the test system is Plasmodium falciparum. As to the kind of experiment: Antiplasmodial activity against Plasmodium falciparum 3D7 by SYBR Green 1-based fluorescence assay. It counts as functional, organism-based.
The subject of assay [4] is Plasmodium falciparum. In words: Antiplasmodial activity against multidrug-resistant Plasmodium falciparum TM90C2B by SYBR Green 1-based fluorescence assay. It counts as functional, organism-based. The gist of the method:
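Resistant TM90C2B parasites are treated over a dose range and growth is read as SYBR green I fluorescence. IC50 comes from a fit of the log dose-response relationship, as the mean of at least three separate experiments.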

Counter-ions that a name gives are not always drawn. Where only a bound is given, the exact number is not on record here.

A word on the IC50: it is the point on the concentration scale where inhibition reaches its midpoint. A higher IC50 goes with lower potency. For `COc1cccc(N(C(C)=O)C2=C(N(C)C)C(=O)c3ccccc3C2=O)c1`, the IC50 in assay [1] was determined as 11000 nM; with HepG2, 13000 nM; in the assay on Plasmodium falciparum [2] (Plasmodium falciparum, 3D7), 5.3 nM; with Plasmodium falciparum [3], 35 nM; in the assay with Plasmodium falciparum [4], 31 nM.
Regarding `CC(=O)N(C1=C(N(C)C)C(=O)c2ccccc2C1=O)c1ccc(Cl)cc1`, the IC50 in assay [1] turned out to be 41000 nM; in the assay on HepG2, 8100 nM; in the assay with Plasmodium falciparum [2] (Plasmodium falciparum, 3D7), 14 nM.
`COc1cccc2c1C(=O)c1c(O)c3c(c(O)c1C2=O)C[C@@](O)(C(=O)CO)C[C@@H]3O[C@H]1C[C@H](N)[C@H](O)[C@H](C)O1` [DOXORUBICIN]: the IC50 stood at 13000 nM in assay [1] and 69000 nM with HepG2.
Take `CC(=O)N(C1=C(N(C)C)C(=O)c2ccccc2C1=O)c1cccc(Br)c1`: the IC50 in the assay with Plasmodium falciparum [2] (Plasmodium falciparum, 3D7) was determined as 32 nM; in the assay on Plasmodium falciparum [3] it was 130 nM; in the assay with Plasmodium falciparum [4], 94 nM.
For the compound `C/N=C(/NC#N)NCCSCc1csc(NC(=N)N)n1` [TIOTIDINE], the IC50 in the assay on Plasmodium falciparum [2] (Plasmodium falciparum, 3D7) was more than 22800 nM.
In turn, `CCNC(=O)N1CCN(CCCC(c2ccc(F)cc2)c2ccc(F)cc2)CC1` [AMPEROZIDE HYDROCHLORIDE] had an IC50 in the assay with Plasmodium falciparum [2] of 35 nM.
As to `c1cc(CN2CCCCC2)cc(OCCCNc2nc3ccccc3s2)c1` [ZOLANTIDINE], the IC50 was 75000 nM in assay [1] and 76000 nM in the assay on HepG2.
As to `CN1CCc2cccc3c2[C@H]1Cc1ccc(O)c(O)c1-3` [APOMORPHINE HYDROCHLORIDE], half-maximal inhibition with Plasmodium falciparum [2] (Plasmodium falciparum, 3D7) (IC50) required 373 nM. This counts as sub-micromolar.
Same read-out and setting: in the case of `CN(C)c1nc(N)c(C(=O)NC(=N)N)nc1Cl` [5-(N,N-DIMETHYL)AMILORIDE HYDROCHLORIDE] it was 1100 nM; in that of `Fc1ccc(C(CCCN2CCNCC2)c2ccc(F)cc2)cc1`, 4500 nM.
As to `CC(=O)N(C1=C(N2CCCCC2)C(=O)c2ccccc2C1=O)c1cccc(Cl)c1`, the IC50 in the assay on Plasmodium falciparum [2] (Plasmodium falciparum, 3D7) was 4300 nM.
On to `CC(=O)N(C1=C(N2CCOCC2)C(=O)c2ccccc2C1=O)c1ccccc1`, for which the IC50 with Plasmodium falciparum [2] (Plasmodium falciparum, 3D7) was found to be 780 nM; in the assay with Plasmodium falciparum [3], 1600 nM; with Plasmodium falciparum [4], 530 nM.
`CCN(c1nc(N)c(C(=O)NC(=N)N)nc1Cl)C(C)C` [5-(N-ETHYL-N-ISOPROPYL)AMILORIDE] had an IC50 in the assay on Plasmodium falciparum [2] (Plasmodium falciparum, 3D7) of 825 nM.
`COc1ccc(CNC2CCN(Cc3ccccc3)CC2)cc1` had an IC50 in the assay with Plasmodium falciparum [2] (Plasmodium falciparum, 3D7) of 1300 nM.
The same measure, in the same setting: as for `C=C[C@H]1CN2CC[C@H]1C[C@@H]2[C@@H](O)c1ccnc2ccc(OC)cc12` [QUINIDINE SULFATE], the figure is 56 nM; as for `Cc1cccc(C2=NN=C(c3ccc(Br)cc3)C2)c1O`, 4700 nM.
On the same count and under the same terms, in the case of `CCCN(CC1CC1)c1cc(Br)cc(Br)c1O` it was 710 nM.
On the same count and under the same terms, as for `CC(C)C[C@@H]1NC(=O)[C@H](CCCN)NC(=O)[C@H](C(C)C)NC(=O)[C@H](Cc2ccc(O)cc2)N[C@@H](CCC(=O)O)C(=O)N[C@@H](CC(N)=O)C(=O)[C@@H](Cc2ccccc2)NC(=O)[C@H](Cc2ccccc2)NC(=O)[C@@H]2CCCN2C(=O)[C@@H](Cc2ccccc2)NC1=O` [TYROTHRICIN], the figure is 0.05 nM.
`CC(=O)N(C1=C(N2CCOCC2)C(=O)c2ccccc2C1=O)c1cccc(Cl)c1`: the IC50 came to 790 nM in the assay on Plasmodium falciparum [2] (Plasmodium falciparum, 3D7); 1800 nM with Plasmodium falciparum [3]; 510 nM in the assay with Plasmodium falciparum [4].
Compound `C[C@@H]1C[C@H]2[C@@H]3CCC4=CC(=O)C=C[C@]4(C)[C@@]3(Cl)[C@@H](O)C[C@]2(C)[C@@]1(OC(=O)c1ccco1)C(=O)CCl` [MOMETASONE FUROATE] returned an IC50 in the assay with Plasmodium falciparum [2] (Plasmodium falciparum, 3D7) of 1510 nM.
On the same count and under the same terms, as for `CNC(=C[N+](=O)[O-])NCCSCc1ccc(CN(C)C)o1` [RANITIDINE HYDROCHLORIDE], the figure is more than 22800 nM; as for `CCN(CC)CCNc1ccc(CO)c2sc3ccccc3c(=O)c12` [HYCANTHONE], 3020 nM.
Same read-out and setting: in the case of `CCCCOc1ccc(CC(=O)NO)cc1` [BUFEXAMAC] it was 2770 nM.
Same read-out and setting: in the case of `CNC(=C[N+](=O)[O-])NCCSCc1csc(CN(C)C)n1` [NIZATIDINE] it was more than 22800 nM; in that of `Cc1ccc(CS(=O)(=O)N2CCN(CCCC(c3ccc(F)cc3)c3ccc(F)cc3)CC2)cc1`, 800 nM.
With `Oc1c(Cl)cccc1N1CCCCCCC1`, in the assay with Plasmodium falciparum [2] (Plasmodium falciparum, 3D7), the IC50 stood at 180 nM.
Still for that read-out and setting: as for `NC(N)=Nc1nc(CSCC/C(N)=N/S(N)(=O)=O)cs1` [FAMOTIDINE], the figure is more than 22800 nM.
Same read-out and setting: as for `CCCCN(Cc1ccccc1)c1ccccc1O`, the figure is 420 nM; as for `Oc1c(Br)cccc1N1CCCCCCC1`, 430 nM; as for `Fc1ccc(C(CCCN2CCOCC2)c2ccc(F)cc2)cc1`, 18000 nM.
`O=C1C(O)=C([C@H]2CC[C@H](c3ccc(Cl)cc3)CC2)C(=O)c2ccccc21` [ATOVAQUONE]: the IC50 in the assay with Plasmodium falciparum [2] (Plasmodium falciparum, 3D7) was determined as 0.41 nM; in the assay on Plasmodium falciparum [3], 0.8 nM; in the assay with Plasmodium falciparum [4], 12000 nM.
As for `C=C[C@H]1CN2CC[C@H]1C[C@H]2[C@H](O)c1ccnc2ccc(OC)cc12` [QUININE SULFATE], it took 280 nM to reach half-maximal inhibition in the assay with Plasmodium falciparum [2] (Plasmodium falciparum, 3D7) (IC50).
`CN1CCN(CCCC(c2ccc(F)cc2)c2ccc(F)cc2)CC1`: the IC50 in the assay on Plasmodium falciparum [2] (Plasmodium falciparum, 3D7) was 12000 nM.
Still for that read-out and setting: as for `N#Cc1ccc2c(c1)N(CCCN1CCC(O)CC1)c1ccccc1S2` [PERICIAZINE], the figure is 6560 nM.
On to `CCNC(=O)N1CCN(CCCC(c2ccc(F)cc2)c2ccc(F)cc2)CC1` [AMPEROZIDE], for which the IC50 is 83000 nM in assay [1] and 95000 nM in the assay on HepG2.
As for `C[C@H]1[C@H](OC(=O)CCC(=O)O)O[C@@H]2O[C@@]3(C)CC[C@H]4[C@H](C)CC[C@@H]1[C@@]24OO3` [ARTESUNATE], the IC50 in the assay with Plasmodium falciparum [2] (Plasmodium falciparum, 3D7) worked out at 3.3 nM.
Still for that read-out and setting: in the case of `CCC(=O)O[C@]1(C(=O)CCl)[C@@H](C)C[C@H]2[C@@H]3CCC4=CC(=O)C=C[C@]4(C)[C@@]3(F)[C@@H](O)C[C@@]21C` [CLOBETASOL PROPIONATE] it was 797 nM.
Compound `C=C[C@H]1CN2CC[C@H]1C[C@@H]2[C@@H](O)c1ccnc2ccccc12` [CINCHONINE] came in with an IC50 with Plasmodium falciparum [2] (Plasmodium falciparum, 3D7) of 5 nM.
On to `CC(=O)N(C1=C(N(C)C)C(=O)c2ccccc2C1=O)c1ccc(F)c(F)c1`, for which the IC50 worked out at 25 nM in the assay with Plasmodium falciparum [2] (Plasmodium falciparum, 3D7); 170 nM in the assay with Plasmodium falciparum [3]; 110 nM with Plasmodium falciparum [4].
Regarding `CCCN(CCC)[C@H]1CCc2c(F)ccc(O)c2C1`, 5 nM corresponded to half-maximal inhibition in the assay with Plasmodium falciparum [2] (Plasmodium falciparum, 3D7) (IC50). That is a single-digit nanomolar value.
Take `CCNC(=O)N1CCN(CCCC(c2ccc(F)cc2)c2ccc(F)cc2)CC1` [AMPEROZIDE DIHYDROCHLORIDE]: in the assay on Plasmodium falciparum [2], inhibition was half-maximal at 443 nM (IC50).
In the assay on Plasmodium falciparum [2] (Plasmodium falciparum, 3D7), `N/C(=N\C(=O)c1nc(Cl)c(N)nc1N)NCc1ccc(Cl)c(Cl)c1` [3',4' DICHLOROBENZAMIL] displayed an IC50 of 143 nM. In other words, the sub-micromolar range.
Still for that read-out and setting: as for `CN(CCc1ccccc1)c1cc(Br)cc(Br)c1O`, the figure is 36 nM; as for `Clc1ccc(C(OCCN2CCCCC2)c2ccccc2)cc1` (configuration not stated) [CLOPERASTINE HYDROCLORIDE], 4880 nM.
`CC(=O)N(C1=C(N(C)C)C(=O)c2ccccc2C1=O)c1cccc(Cl)c1`: the IC50 in assay [1] was 45000 nM; in the assay on HepG2 it was 5100 nM; with Plasmodium falciparum [2] (Plasmodium falciparum, 3D7) it was 14 nM; in the assay on Plasmodium falciparum [3] it was 140 nM; in the assay with Plasmodium falciparum [4], 72 nM.
For the compound `CCCN1CCC(NC(c2ccccc2)c2ccc(Cl)cc2)CC1` (configuration not stated), the IC50 with Plasmodium falciparum [2] (Plasmodium falciparum, 3D7) was determined as 1100 nM.
The same measure, in the same setting: as for `CCCCN(C)c1cc(Br)cc(Br)c1O`, the figure is 270 nM; as for `CCCCCC[C@H]1C(=O)O[C@H](C)[C@H](NC(=O)c2cccc(NC=O)c2O)C(=O)O[C@@H](C)[C@@H]1OC(=O)CC(C)C` [ANTIMYCIN A], 2190 nM.
Still for that read-out and setting: as for `CCCN(CC1CC1)c1cc(OC)cc(Br)c1O`, the figure is 290 nM; as for `NC(=O)CCCCn1ccc(/N=C(\N)NCC(F)(F)F)n1`, 18000 nM.
With `CC(=O)N(C1=C(N(C)C)C(=O)c2ccccc2C1=O)c1cccc(F)c1`, the IC50 in the assay on Plasmodium falciparum [2] (Plasmodium falciparum, 3D7) stood at 11 nM; with Plasmodium falciparum [3], 110 nM; with Plasmodium falciparum [4], 74 nM.
Turning to `N#CN/C(=N\CCNC(=O)c1ccc(N)cc1)NCCCOc1cccc(CN2CCCCC2)c1` [AMINOPOTENTIDINE], in the assay with Plasmodium falciparum [2] (Plasmodium falciparum, 3D7), it took 14700 nM to reach half-maximal inhibition (IC50).
